HTRA1 inhibitor = blocks human HTRA1 serine peptidase; inhibition, % at 5.96 µM; 340,000 compounds, 0.5% hits; recombinant HTRA1, FP-rhodamine activity-based probe, fluorescence polarization; in the data active = inhibition above about 36%
Target sequence (Q92743 whole entry, looked up): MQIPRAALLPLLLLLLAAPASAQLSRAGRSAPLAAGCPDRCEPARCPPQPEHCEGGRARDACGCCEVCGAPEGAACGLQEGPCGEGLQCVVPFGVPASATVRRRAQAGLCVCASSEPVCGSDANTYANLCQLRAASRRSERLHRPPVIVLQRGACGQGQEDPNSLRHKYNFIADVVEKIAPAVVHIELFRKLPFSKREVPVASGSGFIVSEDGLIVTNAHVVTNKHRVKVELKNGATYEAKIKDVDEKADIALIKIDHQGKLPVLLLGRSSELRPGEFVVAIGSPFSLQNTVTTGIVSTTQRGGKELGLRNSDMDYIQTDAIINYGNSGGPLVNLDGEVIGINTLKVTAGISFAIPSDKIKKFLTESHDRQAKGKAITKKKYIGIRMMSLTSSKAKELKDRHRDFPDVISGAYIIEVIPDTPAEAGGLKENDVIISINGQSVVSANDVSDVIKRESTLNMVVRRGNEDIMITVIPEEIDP
TCR CD3 inh = blocks the human TCR-CD3 interaction; TAMRA-labeled TCR probe fluorescence, biochemical; inhibition, % at 9.4 µM; 360,000 compounds, 0.37% hits; in the data active = inhibition above about 19%;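 also: recombinant mutant TCR 2C K166C tagged with TAMRA read by polarization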
PRMT1 FP inh = PRMT1 (human) inhibition, primary screen; Q99873; recombinant PRMT1, activity-based probe fluorescence polarization; inhibition, % at 2.79 µM; 370,000 compounds, 1.3% hits; AID 652257;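 active = inhibition above about 21% made by adding two undisclosed values, limit read from the data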
SIAE primary = human SIAE inhibition, primary screen | SIAE FP-Rh probe binding, fluorescence polarization | 370,000 compounds, 0.69% hits | AID 1053197 | inhibition, % at 9.66 µM | Q9HAT2;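 active = inhibition above a cutoff: mean of compounds within the control limits plus 3 SD of those, cut at about 17% in these data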
ABHD4 inh = inhibitors of mouse ABHD4; Q8VD66; purified mABHD4, FP-Rh probe fluorescence polarization; inhibition, % at 8.92 µM; 370,000 compounds, 0.54% hits; AID 720543;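 active = inhibition exceeding the mean over every tested compound plus 3 SD, cut at about 30% in these data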
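assay system = mABHD4 protein | compound dosing = single nominal dose of 8.92 µM, 0.89% DMSO final | read-out basis = percent inhibition of probe binding, normalized to plate controls | schedule = Enzyme–compound pre-incubation 45 min, then probe 60 min, both 25 °C | detection = fluorescence polarization, excitation 525 nm, emission 598 nm, BODIPY TMR filters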
PRMT1 confirm = PRMT1 (human) inhibition, FP confirmation; shares compounds with PRMT1 FP inh; recombinant His-PRMT1, activity-based probe fluorescence polarization; inhibition, % at 2.79 µM; 3,300 compounds, 42% hits;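 active = mean inhibition across replicates above the hit cutoff derived for the earlier primary screen, cut at about 22% in these data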
Each line names hits and unclear results; the compound was inactive in the other large screens (follow-up assays come after a bar, where shown). Rows were chosen to be rich in hits. Some 2.5% of all compounds tested hit in one or more screens of this group.

COc1ccc2c(Cl)c(C(=O)N/N=C3\CCCC(=O)C3)sc2c1	PRMT1 FP inh 37.5 | PRMT1 confirm inactive
CC(C)c1cc(C(C)C)c(S(=O)(=O)N2CCCC(C(=O)NCc3cccs3)C2)c(C(C)C)c1 (centres undefined)	none (no result: HTRA1 inhibitor, TCR CD3 inh)
CCOC(=O)CSc1nnc(NCC(=O)OC)c(=O)[nH]1	PRMT1 FP inh 56 | PRMT1 confirm 54
Cc1ccccc1CS(=O)(=O)c1nnc([C@H](Cc2ccccc2)NC(=O)OC(C)(C)C)o1	PRMT1 FP inh 38 | PRMT1 confirm 26
Cc1ccc(-c2nnc(SCC(=O)NN=Cc3c[nH]c4ccccc34)n2-c2ccccc2)cc1	none (no result: HTRA1 inhibitor, TCR CD3 inh)
O=C(CCN1CCCC1Cc1ccccc1)c1ccc2c(c1)OCCO2 (centres undefined)	PRMT1 FP inh 37.2 | PRMT1 confirm 39.7
COc1ccc(/C=C2\Sc3ccc(C(=O)NCc4cccnc4)cc3N(C)C2=O)cc1OC	PRMT1 FP inh 32 | PRMT1 confirm inactive
COc1ccc(OC)c(-n2c(=S)[nH]c3c(sc(=S)n3-c3ccccc3)c2=O)c1	PRMT1 FP inh 65 | PRMT1 confirm inactive
Cc1n[nH]c(C)c1S(=O)(=O)NCCc1c[nH]c2ccccc12	none (no result: HTRA1 inhibitor, TCR CD3 inh)
COc1ccc2[nH]c(S(=O)Cc3ncc(C)c(OC)c3C)nc2c1 (centres undefined)	PRMT1 FP inh 34 | PRMT1 confirm inactive
O=C(COc1ccccc1F)OCC(=O)c1ccc([N+](=O)[O-])cc1	PRMT1 FP inh 45.5 | PRMT1 confirm 34.2
O=C(CCSc1ccc(Cl)cc1)c1cccs1	PRMT1 FP inh 48 | PRMT1 confirm 43
COc1ccc(/C=C2\SC(=S)N(N3C(=O)CCC3=O)C2=O)cc1O	PRMT1 FP inh 49 | PRMT1 confirm inactive
CCN(CC)CCCOc1nc(C)nc2c1oc1ccccc12	none
O=[N+]([O-])c1ccc(OCCCN2CCC(C(O)(c3ccccc3)c3ccccc3)CC2)c(Cl)c1	none (no result: HTRA1 inhibitor, TCR CD3 inh)
O=C1CC(N2CCC(c3nc4ccccc4[nH]3)CC2)C(=O)N1c1ccccc1F (centres undefined)	PRMT1 FP inh 32 | PRMT1 confirm inactive
CCC1CCC(C(=O)NNC(=O)c2cc(-c3ccco3)[nH]n2)CC1 (centres undefined)	PRMT1 FP inh 83.0 | PRMT1 confirm inactive
Cc1cccc(NC(=O)CN2C(=O)N/C(=C/c3ccc(C)o3)C2=O)c1	PRMT1 FP inh 65 | PRMT1 confirm 50
O=c1[nH]c(=O)n(Cc2ccccc2)c2nc(-c3ccco3)cc(C(F)(F)F)c12	none
Cn1c(=O)c(=O)n(C)c2cc(S(=O)(=O)N3CCN(Cc4ccc5c(c4)OCO5)CC3)ccc21	none (no result: HTRA1 inhibitor, TCR CD3 inh)
CN[C@H]1C[C@@H](c2ccccc2Br)N(C(C)=O)C[C@H]1CO	none (no result: HTRA1 inhibitor)
O=C(COC(=O)c1cc(-c2ccco2)nc2ccccc12)NCc1ccc2c(c1)OCO2	PRMT1 FP inh 35.1 | PRMT1 confirm inactive
C#CCNC(=O)C[C@H]1C[C@@]2(C(=O)OC)C(=C[C@H](COCc3ccccc3)O[C@@H]2C)N(Cc2cccc3ccccc23)C1=O	none (no result: HTRA1 inhibitor, TCR CD3 inh)
COc1ccc(NC(=O)C2=CC(c3ccc(OC)cc3)=NS(=O)(=O)N2C)cc1	none
O=C(O)c1cc2ccccc2c2c1C(=O)c1ccccc1-2	none
O=C1C(Cl)=C(N2CCOCC2)C(=O)N1c1ccccc1F	PRMT1 FP inh 40 | PRMT1 confirm inactive
O=C(CSc1nnc(SCc2ccc(Cl)cc2)s1)N/N=C/c1c[nH]c2ccccc12	none
CCOc1ccc(C(=O)NN2C(=O)C3C4C=CC(O4)C3C2=O)cc1 (centres undefined)	PRMT1 FP inh 53 | PRMT1 confirm inactive
O=C(COC(=O)c1cnccn1)c1ccc([N+](=O)[O-])cc1	PRMT1 FP inh 46.8 | PRMT1 confirm 59.8
COc1ccccc1-n1c(SC)nc(O)cc1=O	PRMT1 FP inh 25 | PRMT1 confirm inactive
Cn1cccc1CC(=O)NN=Cc1cccc(F)c1	none (no result: HTRA1 inhibitor, TCR CD3 inh)
NS(=O)(=O)c1ccc(CCNC(=O)c2cc(-c3ccco3)nc3ccccc23)cc1	PRMT1 FP inh 51.3 | PRMT1 confirm inactive
COc1ccc(Cn2cc(CN3[C@@H](CC(C)C)COc4ccc(Cl)cc4S3(=O)=O)nn2)cc1	none (no result: HTRA1 inhibitor, TCR CD3 inh)
S=c1[nH]c2nc(Cl)c(Cl)nc2[nH]1	none
CCOc1ccc(N2C(=O)CC(NC3CCN(C(=O)c4cccs4)CC3)C2=O)cc1 (centres undefined)	PRMT1 FP inh 88.7 | PRMT1 confirm inactive
CC(C)CC(C(=O)O)N1C(=O)C2C3CC(C2C1=O)C1C(c2ccccc2)c2sc(=O)[nH]c2SC31 (centres undefined)	none
Oc1c(C=Nc2ccccc2)sc2ccccc12	PRMT1 FP inh 58.6 | PRMT1 confirm 31.8
Cc1cc(C)cc(-n2nnn(C3C/C(=N/NC(N)=S)C4OCC3O4)c2=S)c1 (centres undefined)	PRMT1 FP inh 25.6 | PRMT1 confirm inactive
Cc1c(N2C(=O)/C(=C\C3CC=CCC3)SC2=S)c(=O)n(-c2ccccc2)n1C (centres undefined)	PRMT1 FP inh 43.0 | PRMT1 confirm 25.4
COc1ccc(N=C(N)NC(=O)OCc2ccccc2)cc1	none (no result: HTRA1 inhibitor, TCR CD3 inh)
O=c1cc(-c2ccc(O)cc2)oc2cc(O)cc(O)c12	none
CC(C)C[C@H]1COc2cc(Br)ccc2S(=O)(=O)N1Cc1cccc(Cl)c1	none (no result: HTRA1 inhibitor)
CCOC(=O)[C@]12CCCC=C1N(CCCOC)C(=O)[C@@H]2CC(=O)N1CCCCC1	none (no result: HTRA1 inhibitor, TCR CD3 inh)
CCCCCC(=O)N(O)C1CC(=O)N(c2ccccc2)C1=O (centres undefined)	PRMT1 FP inh 83.6 | PRMT1 confirm 85.3
CC(=NNC(=O)CSc1nnc(-c2ccccc2)n1-c1ccccc1)c1cccc([N+](=O)[O-])c1	none (no result: HTRA1 inhibitor, TCR CD3 inh)
COc1cccc(C(=O)/C=C2\Sc3ccccc3N2C)c1	none
Cc1ccc(/C=C2/Sc3ccccc3N(CC(=O)NCC3CCCO3)C2=O)cc1 (centres undefined)	none (no result: TCR CD3 inh, PRMT1 FP inh, SIAE primary, ABHD4 inh)
CC(=O)N1CCN(c2cc(-c3ccco3)nc3cc(-c4ccccc4)nn23)CC1	PRMT1 FP inh 51.3 (no result: HTRA1 inhibitor, TCR CD3 inh) | PRMT1 confirm inactive
Cc1ccc(Cc2c(-c3ccco3)nc3c4ccccc4ccn23)cc1	none (no result: HTRA1 inhibitor)
COc1ccc(-n2c(COc3ccc(Cl)cc3Cl)n[nH]c2=S)cc1	PRMT1 FP inh 27.3 | PRMT1 confirm inactive
CC(C)c1cc(C(C)C)c(S(=O)(=O)NCC(=O)N2CCN(c3ncccn3)CC2)c(C(C)C)c1	none (no result: HTRA1 inhibitor, TCR CD3 inh)
COC(=O)C1=C(C)N(Cc2ccccc2C(F)(F)F)C(=NCc2cc(OC)c(OC)c(OC)c2)NC1c1cccc(F)c1 (centres undefined)	none (no result: HTRA1 inhibitor)
Cc1ccc(-n2nnnc2C(Cl)(Cl)c2nnnn2-c2ccc(C)cc2)cc1	PRMT1 FP inh 48 | PRMT1 confirm 90
Cc1ccc(CS(=O)(=O)c2ncc(Cl)c(C(=O)Nc3ccc(OC(F)F)cc3)n2)cc1	PRMT1 FP inh 29 | PRMT1 confirm 21
COC(=O)c1ccc2c(=O)n(CCN3CCOCC3)c(SCC(=O)Nc3ccccc3Cl)nc2c1	PRMT1 FP inh 27 | PRMT1 confirm 48
O=S(=O)(N[C@@H]1CCCC[C@H]1N1CCOCC1)c1ccc(Cl)cc1	none (no result: HTRA1 inhibitor, TCR CD3 inh)

Bioassay records deposited in PubChem BioAssay by The Scripps Research Institute Molecular Screening Center.
